High-throughput results: PubChem, several laboratories
FXIIa inh 1536: blocks human coagulation factor XIIa protease activity | AID 800 | purified FXIIa, Boc-QGR-AMC fluorogenic substrate, 2 h | 220,000 tested, 0.3% active | inhibition, % at 5 µM | P00748; in the data active means inhibition above about 40%;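 further: 0% = enzyme with no compound and 100% = blank without enzyme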
hK5 inh: inhibitors of human kallikrein 5 | inhibition, % at 5 µM | recombinant hK5, fluorogenic AMC substrate cleavage | Q9Y337 | 210,000 tested, 0.59% active;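 active means inhibition of 40% or more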;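 further: 0% = enzyme controls without compound and 100% = no-enzyme blanks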
Calpain2 inh: blocks pig calpain II enzyme activity. 220,000 tested, 0.37% active. inhibition, % at 16 µM. purified calpain II, fluorogenic peptide substrate, 30 min;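 active means inhibition above about 50%, limit read from the data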
FXIa inh 1536: blocks human coagulation factor XIa protease activity | inhibition, % at 5 µM | AID 798 | purified FXIa, Boc-Glu-Ala-Arg-AMC fluorogenic substrate | 220,000 tested, 0.14% active;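 active means inhibition of at least 40%; inactive means inhibition below 40%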;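 further: fluorescence of freed AMC excited at 355 nm; 0% = enzyme without compound and 100% = no enzyme blank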
thrombin 1536: thrombin (human) inhibition; P00734; alpha-thrombin, Boc-VPR-AMC fluorogenic substrate cleavage; inhibition, % at 5 µM; 220,000 tested, 0.26% active;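 active means inhibition at or above 40%; inactive means inhibition below 40%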;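 further: 0% = enzyme with no compound and 100% = wells without enzyme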
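Assay system: human alpha-thrombin enzyme. Reagent: Boc-VPR-AMC substrate, 15 µM final. Compound dosing: one concentration per compound, 5 µM, with 0.2% DMSO. Incubation: room-temperature reaction. Technique: AMC fluorescence, 355/460 nm. Measure: % inhibition relative to enzyme controls and enzyme-free blanks.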
An asterisk follows results filed as active; i = inactive; · = no result shown. An excerpt weighted towards active compounds, which were near 1.4% of everything screened.

SMILES | FXIIa inh 1536 | hK5 inh | Calpain2 inh | FXIa inh 1536 | thrombin 1536
O=C(NCc1ccccc1)C1CCCN1S(=O)(=O)c1cccc2cccnc12 (stereo unspecified) | 1 | 46* | 7 | -9 | -9
COc1cccc(NC(=O)COc2ccc(S(=O)(=O)NC(C)C)cc2)c1 | 21 | 51* | 30 | 16 | 31
CN(c1ncc(C(F)(F)F)cc1Cl)n1cc(C(N)=O)c2ccccc2c1=O | 17 | -5 | -9 | 5 | 3
CC(NC(=O)Nc1nnc(C(F)(F)F)s1)(C(F)(F)F)C(F)(F)F | 40* | -1 | 36 | 20 | 3
CCOC(=O)c1c(NC(=O)Cn2cnc([N+](=O)[O-])n2)sc(C)c1C | 5 | -5 | 14 | -2 | 6
N#Cc1cc(-c2ccccc2)nc(N2CCNCC2)n1 | 20 | 7 | -17 | 6 | 14
COc1cc(/C=N/NC(=O)C(=O)Nc2ccccn2)ccc1O | 4 | 70* | 40 | 12 | 29
CCOc1ccc(NC(=S)Nc2ccc(Br)cc2Cl)cc1 | 4 | -6 | -9 | -6 | -6
Cc1ccc(C2=NNC(=O)C(c3ccc(Cl)cc3)C2)cc1 (stereo unspecified) | 0 | -21 | -19 | 2 | -11
Cc1ccc(C(=O)c2ccccc2C(=O)OCC(=O)NCC2CCCO2)cc1 (stereo unspecified) | 9 | -2 | -17 | -5 | -4
Cc1ccccc1C1NC(=S)NC2=C1C(=O)CCC2 (stereo unspecified) | 0 | -8 | -6 | -6 | -1
NS(=O)(=O)c1cccc(NC(=O)CSc2nc3ccccc3[nH]2)c1 | 10 | -4 | 4 | 7 | -2
Cc1cc(O)c(C(C)C)cc1NC(=O)Nc1cccc2ccccc12 | 4 | -7 | -14 | 3 | -7
COC(=O)c1cc2occc2n1CC(=O)Nc1ccc(OC)c(OC)c1 | 12 | -18 | 4 | 3 | -4
CC1CCCCN1C(=O)/C(=C\c1ccccc1)c1ccccc1 (stereo unspecified) | 12 | 4 | -13 | 0 | -1
CCCCCCCCCCCCCCCC[n+]1ccc(C(N)=O)cc1 | 2 | -12 | 72* | -3 | -2
FC(F)C(F)(F)C(F)(F)C(F)(F)c1cc(-c2ccccc2)n[nH]1 | 50* | -11 | 40 | 50* | 1
COC(=O)CSc1nc(C)cc(N2CCOCC2)n1 | 13 | 10 | -14 | -2 | 2
CC(OC(=O)CCc1c[nH]c2ccccc12)C(=O)c1ccccc1 (stereo unspecified) | 14 | -6 | 11 | -8 | 4
COc1ccc(CN2C(=O)c3cccnc3C2Nc2cc(Cl)ccc2OC)cc1 (stereo unspecified) | 14 | 46* | 22 | 5 | 5
O=C(NCCc1ccccn1)C(F)(F)C(F)(F)C(F)(F)C(F)(F)C(F)(F)C(F)(F)C(F)(F)C(F)F | 6 | -7 | -8 | 9 | 4
Cn1nc(-c2ccc(Cl)cc2)nc2c(=O)n(C)c(=O)nc1-2 | 4 | -11 | 55* | -7 | -2
O=C(NNC(=O)c1cccs1)c1ccc(Br)o1 | 18 | -14 | -4 | 43* | 17
Cc1cccc(NC(=S)NC(=O)/C=C/c2ccccc2)n1 | 26 | 27 | 14 | 29 | 50*
COc1ccc(C2C(=O)c3ccccc3C2=O)cc1OC | 17 | 18 | 8 | 9 | 56*
SMILES | FXIIa inh 1536 | hK5 inh | Calpain2 inh | FXIa inh 1536 | thrombin 1536
COc1cc(/C=N/NC(=O)c2cccc([N+](=O)[O-])c2)ccc1OCc1ccccc1 | 15 | 2 | 32 | 5 | 1
Cc1nc(Cl)c(C#N)cc1-c1ccccc1 | 18 | 57* | 15 | 12 | 28
NC(=O)COC(=O)c1ccc(Cl)c(S(=O)(=O)N2CCN(c3ccc(F)cc3)CC2)c1 | 24 | 45* | 8 | 33 | 20
CC(=O)OC1C2CCC1C([N+]1(C)CCCCC1)CC2 (stereo unspecified) | 4 | -9 | -6 | -8 | -4
Cc1ccc(NC(=O)CN(c2ccccc2)S(=O)(=O)N(C)C)cc1C | 20 | 43* | 21 | 9 | 28
CCOC(=O)C1CCCN(C(=O)CSc2ccc(NC(C)=O)cc2)C1 (stereo unspecified) | 4 | -5 | 63* | -4 | -5
Cc1ccc(NC(=O)CSc2nsc(SCC(=O)Nc3ccc(C)cc3C)c2C#N)c(C)c1 | -5 | 4 | 51* | -10 | 24
COc1ccc(C(=O)N/N=C/c2cc3ccccc3[nH]c2=O)cc1 | 60* | 21 | i | 52* | 34
